Experimental data taken from ChEMBL document CHEMBL4304768, “Modifications at Arg and Ile Give Neurotensin(8-13) Derivatives with High Stability and Retained NTS1 Receptor Affinity” (ACS Med Chem Lett, 2019).

Key:
[1] = Stability in human plasma assessed as percentage intact peptide at 100 uM incubated for 24 hrs by LC-HRMS analysis; assay type: ADME, cell-free; details: read-out: Stability
Outline: (§1)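 Peptides at 100 μM initial concentration in human plasma/PBS (1:2 v/v), incubated at 37 °C for up to 48 h (sampled at 10 min, 30 min, 1, 2, 6, 24, 48 h); intact peptide and fragments analysed by LC-HRMS. Values are means ± SEM from three independent experiments.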

[2] = Stability in human plasma assessed as half life at 100 uM by LC-HRMS analysis; assay type: ADME, cell-free; outline: as §1
[3] = Stability in human plasma assessed as percentage intact peptide at 100 uM incubated for 1 hr by LC-HRMS analysis; assay type: ADME, cell-free; details: read-out: Stability; outline: as §1
[4] = Stability in human plasma assessed as percentage intact peptide at 100 uM incubated for 48 hrs by LC-HRMS analysis; assay type: ADME, cell-free; details: read-out: Stability; outline: as §1
[5] = Stability in human plasma assessed as percentage intact peptide at 100 uM incubated for 10 mins by LC-HRMS analysis; assay type: ADME, cell-free; details: read-out: Stability; outline: as §1
[6] = Stability in human plasma assessed as percentage intact peptide at 100 uM incubated for 30 mins by LC-HRMS analysis; assay type: ADME, cell-free; details: read-out: Stability; outline: as §1
[7] = Stability in human plasma assessed as percentage intact peptide at 100 uM incubated for 2 hrs by LC-HRMS analysis; assay type: ADME, cell-free; details: read-out: Stability; outline: as §1
[8] = Stability in human plasma assessed as percentage intact peptide at 100 uM incubated for 6 hrs by LC-HRMS analysis; assay type: ADME, cell-free; details: read-out: Stability; outline: as §1
[9] = molecular target: Neurotensin receptor type 1 (Homo sapiens, UniProt P30989); experiment: Displacement of [3H]UR-MK300 from human NSTR1 in HT-29 cells incubated for 2 hrs by liquid scintillation counter; assay type: cell-based
Neurotensin receptor type 1, sequence (P30989 whole entry): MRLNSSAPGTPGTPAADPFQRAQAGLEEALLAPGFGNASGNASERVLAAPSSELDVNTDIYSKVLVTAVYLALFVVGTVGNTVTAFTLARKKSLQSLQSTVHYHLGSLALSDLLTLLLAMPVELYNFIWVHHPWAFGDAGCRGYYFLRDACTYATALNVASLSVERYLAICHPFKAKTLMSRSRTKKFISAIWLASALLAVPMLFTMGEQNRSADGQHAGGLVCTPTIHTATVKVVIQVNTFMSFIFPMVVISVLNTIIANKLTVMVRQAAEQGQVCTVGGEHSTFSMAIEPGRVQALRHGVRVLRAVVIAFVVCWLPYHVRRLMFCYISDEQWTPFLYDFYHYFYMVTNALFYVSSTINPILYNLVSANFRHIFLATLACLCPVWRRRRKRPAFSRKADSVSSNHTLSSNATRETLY

SMILES | remaining at 24 h, 100 µM [1] [%] | half-life at 100 µM [2] [min] | remaining at 1 h, 100 µM [3] [%] | remaining at 48 h, 100 µM [4] [%] | remaining at 10 min, 100 µM [5] [%] | remaining at 0.5 h, 100 µM [6] [%] | remaining at 2 h, 100 µM [7] [%] | remaining at 6 h, 100 µM [8] [%] | Ki [9] [nM]
CC[C@H](C)[C@H](NC(=O)[C@H](Cc1ccc(O)cc1)N(C)C(=O)[C@@H]1CCCN1C(=O)[C@H](CCCNC(=N)N)NC(=O)[C@@H](N)CCCNC(=N)N)C(=O)N[C@@H](CC(C)C)C(=O)O | – | – | < 1 | – | 22.9 | < 1 | < 1 | – | –
CC(C)C[C@H](NC(=O)[C@@H](NC(=O)[C@H](Cc1ccc(O)cc1)NC(=O)[C@@H]1CCCN1C(=O)[C@H](CCCNC(=N)N)NC(=O)[C@@H](N)CCCNC(=N)N)C(C)(C)C)C(=O)O.O=C(O)C(F)(F)F.O=C(O)C(F)(F)F.O=C(O)C(F)(F)F | < 1 | < 5 | < 1 | < 1 | 10.8 | – | – | – | –
CC(C)C[C@H](NC(=O)[C@@H](NC(=O)[C@H](Cc1ccc(O)cc1)NC(=O)[C@@H]1CCCN1C(=O)[C@H](CCCNC(=N)N)N(C)C(=O)[C@@H](N)CCCNC(=N)N)C(C)(C)C)C(=O)O.O=C(O)C(F)(F)F.O=C(O)C(F)(F)F.O=C(O)C(F)(F)F | > 99 | > 2880 | > 99 | > 99 | – | – | – | > 99 | 1.6
CCC(=O)N[C@@H](CCCNC(=N)N)C(=O)N[C@@H](CCCNC(=N)N)C(=O)N1CCC[C@H]1C(=O)N[C@@H](Cc1ccc(O)cc1)C(=O)N[C@H](C(=O)N[C@@H](CC(C)C)C(=O)O)[C@@H](C)CC.O=C(O)C(F)(F)F.O=C(O)C(F)(F)F | – | 60 to 120 | 71.8 | – | > 99 | 84 | – | – | –
CCC(=O)N[C@@H](CCCNC(=N)N)C(=O)N[C@@H](CCCNC(=N)N)C(=O)N1CCC[C@H]1C(=O)N[C@@H](Cc1ccc(O)cc1)C(=O)N[C@H](C(=O)N[C@@H](CC(C)C)C(=O)O)C(C)(C)C | > 99 | – | > 99 | 92.5 | – | – | – | > 99 | 18
CN[C@@H](CCCNC(=N)N)C(=O)N[C@@H](CCCNC(=N)N)C(=O)N1CCC[C@H]1C(=O)N[C@@H](Cc1ccc(O)cc1)C(=O)N[C@H](C(=O)N[C@@H](CC(C)C)C(=O)O)C(C)(C)C.O=C(O)C(F)(F)F.O=C(O)C(F)(F)F.O=C(O)C(F)(F)F | 98.3 | > 2880 | > 99 | 86.8 | – | – | – | > 99 | 0.88
CC[C@H](C)[C@H](NC(=O)[C@H](Cc1ccc(O)cc1)NC(=O)[C@@H]1CCCN1C(=O)[C@H](CCCNC(=N)N)NC(=O)[C@H](CCCNC(=N)N)NC)C(=O)N[C@@H](CC(C)C)C(=O)O.O=C(O)C(F)(F)F.O=C(O)C(F)(F)F.O=C(O)C(F)(F)F | – | < 300 | 79.7 | – | 92.1 | 88.2 | 70.8 | – | 0.223

Next, values leading:

remaining at 24 h, 100 µM [1] [%] | half-life at 100 µM [2] [min] | remaining at 1 h, 100 µM [3] [%] | remaining at 48 h, 100 µM [4] [%] | remaining at 10 min, 100 µM [5] [%] | remaining at 0.5 h, 100 µM [6] [%] | remaining at 2 h, 100 µM [7] [%] | remaining at 6 h, 100 µM [8] [%] | Ki [9] [nM] | SMILES
< 1 | < 5 | < 1 | < 1 | 23.1 | – | – | – | – | CC[C@H](C)[C@H](NC(=O)[C@H](Cc1ccc(O)cc1)NC(=O)[C@@H]1CCCN1C(=O)[C@H](CCCNC(=N)N)NC(=O)[C@@H](N)CCCNC(=N)N)C(=O)N[C@@H](CC(C)C)C(=O)O
– | – | < 1 | – | 2.6 | < 1 | < 1 | – | – | CC[C@H](C)[C@@H](C(=O)N[C@@H](CC(C)C)C(=O)O)N(C)C(=O)[C@H](Cc1ccc(O)cc1)NC(=O)[C@@H]1CCCN1C(=O)[C@H](CCCNC(=N)N)NC(=O)[C@@H](N)CCCNC(=N)N
– | – | < 1 | – | 39.9 | < 1 | < 1 | – | – | CC[C@H](C)[C@H](NC(=O)[C@H](Cc1ccc(O)cc1)NC(=O)[C@@H]1CCCN1C(=O)[C@H](CCCNC(=N)N)NC(=O)[C@@H](N)CCCNC(=N)N)C(=O)N(C)[C@@H](CC(C)C)C(=O)O
– | – | 83.7 | – | > 99 | 93.6 | 66.4 | – | – | CC[C@H](C)[C@H](NC(=O)[C@H](Cc1ccc(O)cc1)NC(=O)[C@@H]1CCCN1C(=O)[C@H](CCCNC(=N)N)N(C)C(=O)[C@@H](N)CCCNC(=N)N)C(=O)N[C@@H](CC(C)C)C(=O)O
